The record followed here is ChEMBL document CHEMBL1123657, “Anthrapyrazole anticancer agents. Synthesis and structure-activity relationships against murine leukemias” (J Med Chem, 1987).

Test [1] concerns L1210. Briefly: Compound was tested in vitro against murine L1210 leukemia;IA means inactive. The test is classed as functional, cell-based, Mus musculus.
The test system of test [2] is P388. Briefly: Optimal dose per injection in mg/kg required to inhibit growth of P388 leukemia cells in mice. The test is classed as functional, Mus musculus. The gist of the method: (§1)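 P388 leukemia implanted ip in mice; drug given ip on days 1 and 5 (ip/ip; D1,5), dosed in mg/kg per injection. Read-out is treated/control (T/C, %) with cures counted, reported at the optimal dose.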

Test [3] concerns P388. Put plainly: Inhibition of P388 leukemia cells in mice, measured as percent treated to the control values with the number of 30 day survivors. The test is classed as functional, Mus musculus. A digest of the protocol:
as §1

For test [4], the system named is P388. Briefly: Activity against P388 leukemia cells in mice, by intraperitoneal dosing and net log tumor cell kill was reported. The test is classed as functional, Mus musculus.
The test system of test [5] is L1210. Put plainly: Compound was tested in vitro against murine L1210 leukemia; IA is inactive. Type of test: functional, cell-based, Mus musculus.
Test [6] concerns B16. Briefly: Tested for activity against murine B-16 melanoma in mice and percent treated to the control values with the number of 60 day survivors. The test is classed as functional, Mus musculus. A digest of the protocol: (§2)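 Murine B-16 melanoma in vivo: tumor implanted ip, compound given ip on days 1–9 (ip/ip; D1–9), dosed as mg/kg per injection. Activity expressed as T/C (%) plus number of cures, taken at the optimal dose.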

The test system of test [7] is B16. Briefly: Optimal dose per injection in mg/kg required to inhibit growth of murine B-16 melanoma in vivo. Type of test: functional, Mus musculus. A digest of the protocol: as §2
Test [8] has as its system L1210. Put plainly: Tested in vitro against murine L1210 leukemia. Conditions: Mus musculus; call rule not given here. Type of test: functional, cell-based.
Test [9] concerns P388. Briefly: Tested for activity against P388 leukemia cells in mice, by intraperitoneal dosing and percent treated to the control values with the number of 30 day survivors i. Type of test: functional, Mus musculus. The gist of the method:
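P388 leukemia implanted intraperitoneally in mice. Compound given ip on days 1 and 5, as mg/kg per injection across a dose series. Read-out is median survival of treated mice as a percentage of untreated controls (T/C %), taken at the optimal dose, with cures noted.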

Structures are written as SMILES. A value given as a limit tells only on which side of the number the result lay.

As a reminder, the IC50 is the point on the concentration scale where inhibition reaches its midpoint. By T/C is commonly meant the ratio of treated to control. For `CCCCCCNc1ccc2c3c(nn2CCO)-c2ccccc2C(=O)c13`, the IC50 entry in the test with L1210 [1] is given as “Not Active”. In the test on P388 [2], the Dose came to 100 mg/kg. The T/C in the test on P388 [3] is reported as 98%. The Activity in the test on P388 [4] is recorded as -1.6.

For the compound `CCN(CC)CCNc1cccc2c1C(=O)c1cccc3c1c-2nn3C.Cl`, in the test on L1210 [5], the IC50 result is “Not Active”.

For the compound `Cl.NCCCNc1ccc2c3c(nn2CCNCCO)-c2c(O)ccc(O)c2C(=O)c13`, the T/C stood at 338% with B16 [6] and 294% in the test on P388 [3]. In the test on B16 [7], the Optimal dose came to 8 mg/kg. Moreover, the IC50 in the test on L1210 [8] stood at 960 nM. For the same compound, in the test on P388 [2], the Dose came to 45 mg/kg. The compound also came in with an Activity in the test on P388 [4] above 6.5.

In the test with L1210 [8], `CCN(CC)CCn1nc2c3c(cccc31)C(=O)c1c(NCCNCCO)cccc1-2.Cl` displayed an IC50 of 230 nM. This compound gave a Dose with P388 [2] of 12.5 mg/kg. This compound had a T/C in the test with P388 [9] of 117%. Further, in the test on P388 [4], the Activity is on record as -1.3.

Turning to `Cl.O=C1c2c(O)ccc(O)c2-c2nn(CCO)c3ccc(NCCNCCO)c1c23`, the T/C was found to be 246% in the test with B16 [6] and 271% with P388 [3]. The same compound had an Optimal dose in the test on B16 [7] of 80 mg/kg. Also, in the test on L1210 [8], the midpoint of inhibition, the IC50, lay at 780 nM. The Dose in the test on P388 [2] was determined as 200 mg/kg. The Activity with P388 [4] is 6.8.

For `Cl.O=C1c2c(O)ccc(O)c2-c2nn(CCNCCO)c3ccc(NCCN(CCO)CCO)c1c23`, the T/C is reported as 342% in the test on B16 [6] and 277% in the test with P388 [3]. The compound also displayed an Optimal dose in the test on B16 [7] of 25 mg/kg. The IC50 with L1210 [8] was 430 nM. In the test on P388 [2], this compound registered a Dose of 200 mg/kg. This compound registered an Activity with P388 [4] above 6.6.

Compound `CCN(CC)CCn1nc2c3c(c(NCCN)ccc31)C(=O)c1ccccc1-2.Cl` showed an IC50 with L1210 [8] of 46 nM. In the test on P388 [2], this compound had a Dose of 25 mg/kg. The T/C in the test with P388 [9] amounted to 104%. The compound further had an Activity in the test on P388 [4] of -1.5.

For `CN(C)CCn1nc2c3c(c(NCCNCCO)ccc31)C(=O)c1c(O)ccc(O)c1-2.Cl`, the T/C with B16 [6] is 183%; in the test with P388 [3] it was 242%. Further, the Optimal dose with B16 [7] worked out at 3 mg/kg. In the test with L1210 [8], this compound displayed an IC50 of 120 nM. Moreover, the Dose in the test on P388 [2] amounted to 12.5 mg/kg. In addition, the Activity with P388 [4] stood at 6.5.

Take `CCN(CC)CCn1nc2c3c(c(NCCN)ccc31)C(=O)c1c(O)ccc(O)c1-2.Cl`: the T/C with B16 [6] is 176%; in the test with P388 [3], 280%. Besides, the Optimal dose in the test on B16 [7] is 3.6 mg/kg. Also, the IC50 in the test with L1210 [8] came to 46 nM. Further, the Dose in the test on P388 [2] was 12.5 mg/kg. The compound also returned an Activity in the test with P388 [4] above 7.1.

With `Cl.NCCn1nc2c3c(c(NCCNCCO)ccc31)C(=O)c1c(O)ccc(O)c1-2`, the T/C in the test with B16 [6] came to 306%; in the test with P388 [3] it was 270%. Besides, the Optimal dose with B16 [7] was 3 mg/kg. Further, the IC50 in the test with L1210 [8] came out at 580 nM. In addition, the Dose in the test on P388 [2] worked out at 12.5 mg/kg. This compound also returned an Activity with P388 [4] above 6.7.

Turning to `COc1cccc2c1C(=O)c1c(O)c3c(c(O)c1C2=O)C[C@@](O)(C(=O)CO)C[C@@H]3O[C@H]1C[C@H](N)[C@H](O)[C@H](C)O1` [DOXORUBICIN], the T/C with B16 [6] is given as 434%; with P388 [3], 225%. Besides, the Optimal dose in the test with B16 [7] was 1 mg/kg. The same compound returned an IC50 with L1210 [8] of 69 nM. Also, the Dose in the test on P388 [2] was 8 mg/kg. Also, in the test on P388 [4], the Activity came out at 5.6.

For `O=C1c2c(O)ccc(O)c2C(=O)c2c(NCCNCCO)ccc(NCCNCCO)c21` [MITOXANTRONE], the results for the T/C in the test with B16 [6] and in the test with P388 [3] were 265% and 267%, respectively. Also, the Optimal dose in the test with B16 [7] turned out to be 0.6 mg/kg. Further, half-maximal inhibition in the test on L1210 [8] (IC50) was put at 1.6 nM. This compound also came in with a Dose in the test with P388 [2] of 3 mg/kg. This compound also had an Activity with P388 [4] above 6.8.

In the case of `CNCCNc1ccc2c3c(nn2CCNCCO)-c2c(O)ccc(O)c2C(=O)c13` [TELOXANTRONE], the T/C with B16 [6] stood at 357%. This compound also came in with an Optimal dose in the test with B16 [7] of 1.5 mg/kg. This compound also yielded an IC50 in the test with L1210 [8] of 140 nM. The compound further registered a Dose in the test on P388 [2] of 12.5 mg/kg. The Activity in the test on P388 [4] is given as above 6.6.
